The values below come from article PMC6989153 (Molecular pharmaceutics, 2019).

The test system of series [1] is MDA-MB-231 breast cancer. As to conditions: post-injection, tumor-bearing mice; cited from earlier work.
In series [2] the test system is HDL. The series can be described thus: Native gel electrophoresis of APC analogs in human plasma, HDL band. Format: in vitro ADME. As to conditions: incubated 4 hrs at 37°C, means ± SEM. The method in brief: (§1)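 Fresh, unfrozen human plasma was incubated with test compound (100nM) with shaking for 4 h at 37°C. Samples in sample buffer were run on non-denaturing Tris-glycine gels at a common voltage and duration. Band position and intensity were read by fluorescence imaging or by radioactivity scanning, followed by Coomassie staining. Standards were mouse albumin, human LDL, human HDL, gamma-globulins, alpha1-acid glycoprotein and fatty acid-free HSA.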

Series [3] is classed as in vivo, nude athymic mice. As to conditions: for MRT (mean residence time): n=6. The method in brief:
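Naive athymic nude mice (20–26 g) on standard chow received test compound by tail-vein injection: fluorescent analogs at 2.6μmol/kg, radioiodinated dose normalized to mass and body weight. Pre-dose blood was taken for background. Serial 10μL maxillary-puncture samples were collected into EDTA (n=6), and levels were read by fluorescence or gamma counting. Non-compartmental analysis gave clearance, AUC, AUMC and mean residence time, normalized to starting dose.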

A short description of series [4]: Log D determination. The series is classed as physicochemical. As to conditions: octanol/water, pH 7.4. Summed up: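 Test compound (radioiodinated, or fluorescent) was added to octanol and equilibrated overnight. An equal volume of distilled water at pH 7.4 was added, and the mixture was rotated at room temperature, protected from light, for 48 h. The phases were separated, and relative concentrations were measured by gamma counting (radioiodinated compound) or by fluorescence plate reader (fluorescent analogs).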

Series [5] deals with LDL. Nature of the series: Native gel electrophoresis of APC analogs in human plasma, LDL band. As to conditions: incubated 4 hrs at 37°C, means ± SEM. The series is classed as in vitro ADME. Summed up:
as §1

In series [6] the target is fatty acid-free human serum albumin (HSA) (Homo sapiens, UniProt P02768). The series can be described thus: Equilibrium dialysis. Format: binding. As to conditions: PBS, 37°C. Summed up:
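Fatty acid-free HSA was dissolved in PBS and loaded into a rapid equilibrium dialysis chamber, with PBS in the collection well. The device was shaken at 37°C, and small aliquots were drawn from the collection well over time. Concentration was measured by UV absorbance, or by gamma counting for radioiodinated compound.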

Series [7] concerns the target T1, Albumin (Homo sapiens, UniProt P02768). The series can be described thus: Native gel electrophoresis of APC analogs in human plasma, albumin band. The note with it: for Albumin (signal in band on native gel): incubated 4 hrs at 37°C, means ± SEM; for albumin binding: native gel analysis. The series is classed as in vitro ADME. The method in brief:
as §1

Series [8] addresses T1, Albumin. The series can be described thus: Partitioning in fresh unfrozen human plasma with intralipid, albumin binding. Format: in vitro ADME. Summed up:
(§2)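 Fresh, unfrozen human plasma was incubated with test compound plus varying intralipid (20% soybean oil, 1.2% egg yolk phospholipids, 2.25% glycerin emulsion), up to 20% v/v. Plasma partitioning runs were shaken for 4 h at 37°C, then ultracentrifuged at […] for 8 h. The layers were separated, and fluorescence (radiance efficiency) or radioactivity was measured in each, expressed as a percentage per fraction.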

Series [9] relates to lipoprotein fraction. The series is classed as in vitro ADME. As to conditions: human plasma. Summed up:
as §2

For series [10], the system named is MDA-MB-231 breast cancer. The series can be described thus: Tumor uptake kinetics in tumor-bearing flank xenografts. The series is classed as in vivo. The note with it: MDA-MB-231 flank xenografts, IVIS fluorescence imaging, three mice.
The mark [11] stands for this setting: athymic nude, mouse, whole blood, intravenous.
The mark [12] stands for this setting: nude athymic mice, tail-vein injection, normalized to starting dose.
The mark [13] stands for this setting: nude athymic mice, tail-vein injection.

Where two headings read alike, the source gives them in different places.

T1 sequence (P02768 25-609): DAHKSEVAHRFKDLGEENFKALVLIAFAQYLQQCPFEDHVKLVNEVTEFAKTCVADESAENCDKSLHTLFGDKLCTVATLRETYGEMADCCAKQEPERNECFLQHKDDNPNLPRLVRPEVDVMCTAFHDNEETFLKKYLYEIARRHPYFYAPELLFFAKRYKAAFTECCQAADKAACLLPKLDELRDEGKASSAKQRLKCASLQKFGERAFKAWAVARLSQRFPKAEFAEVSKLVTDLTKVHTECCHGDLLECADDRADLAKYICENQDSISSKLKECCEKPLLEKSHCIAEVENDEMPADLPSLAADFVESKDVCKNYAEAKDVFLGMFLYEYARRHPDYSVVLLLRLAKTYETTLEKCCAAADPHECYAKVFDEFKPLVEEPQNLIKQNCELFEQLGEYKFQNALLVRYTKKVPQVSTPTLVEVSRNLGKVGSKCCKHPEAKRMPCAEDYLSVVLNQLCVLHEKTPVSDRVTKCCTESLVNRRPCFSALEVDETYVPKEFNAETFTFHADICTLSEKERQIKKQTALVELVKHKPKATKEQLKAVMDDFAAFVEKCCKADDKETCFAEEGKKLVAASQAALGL
Sequence of fatty acid-free human serum albumin (HSA) (P02768 25-609): as above

As a reminder, the MRT is a mean duration of stay, worked out from the concentration-time curve. As usually defined, the logD is lipophilicity at a set pH, counting ionised and neutral species. A low value points to a more hydrophilic compound. As for `C[N+](C)(C)CCOP(=O)([O-])OCCCCCCCCCCCCCCCCCCc1ccc(I)cc1` [NM404, 18-(p-Iodophenyl)octadecylphosphocholine], in series [1], the “time at which tumor uptake was seen” value was 24 h and the “time of peak tumor uptake” value was 72 h. The “HDL (signal in band on native gel)” value in series [2] is 15.42 ± 0.41. In series [3] (setting [11]), this compound had a Clearance of 0.333 mL/min and an MRT of 99.2 h. In series [3] (setting [12]), this compound displayed an AUC of 43.66 h, an AUMC of 4333.63 hr^2 and a Clearance of 0.02 h⁻¹. For the same compound, the logD at 48 h in series [4] came out at 2.07. Also, the “LDL (signal in band on native gel)” value in series [5] came out at 4.60 ± 0.28. Also, the “binding to fatty acid-free human serum albumin” value in series [6] is recorded as 96%. In series [7], the “Albumin (signal in band on native gel)” value came to 79.99 ± 0.22 and the albumin binding was 79.99%.

On to `C[N+](C)(C)CCOP(=O)([O-])OCCCCCCCCCCCCCCCCCCc1ccc(C2=C3C=CC=[N+]3[B-](F)(F)n3cccc32)cc1` [compound 1501, 18-[p-(4,4-difluoro-4-bora-3a,4a-diaza-s-indacene-8-yl)-phenyl]-octadecyl phosphocholine], for which, in series [8] (20% intralipid), the albumin-binding percentage is 79.32%. The compound further showed an albumin-binding percentage in [8] (no intralipid) of 85.93%. For the same compound, the “lipoprotein percentage of fluorescence intensity” value in series [9] (20% v/v intralipid) was 14.40%. In addition, the “lipoprotein percentage of fluorescence intensity” value in series [9] (no intralipid) was found to be 7.33%. For the same compound, in series [2], the “HDL (signal in band on native gel)” value worked out at 10.25 ± 1.25. For the same compound, in series [3] (setting [13]), the “MRT (mean residence time)” value was 236.07 h. In series [3] (setting [12]), this compound gave an AUC of 159.64 h, an AUMC of 37686.99 hr^2, a CL of 0.01 L/h and a Clearance of 0.01 h⁻¹. In [5], the “LDL (signal in band on native gel)” value was 7.11 ± 0.41. In addition, in series [7], the “Albumin (signal in band on native gel)” value is recorded as 82.64 ± 1.62 and the albumin binding was 82.64%.

`CN1/C(=C/C=C2\CCCC(/C=C/C3=[N+](C)c4ccccc4C3(C)C)=C2c2ccc(CCCCCCCCCCCCCCCCCCOP(=O)(O)OCC[N+](C)(C)C)cc2)C(C)(C)c2ccccc21` [compound 1502, 1,3,3-trimethyl-2-[(E)-2-[(3E)-3-(2-[(2E)-1,3,3-trimethyl-2,3-dihydro-1H-indol-2-ylidene]ethylidene}−2-[4-(18-([2-(trimethylazaniumyl)ethylhosphonato]oxy)octadecyl)phenyl]cyclohex-1-en-1-yl]ethenyl]-3H-indol-1-ium]: in series [10], the “time at which uptake into the cancer was first seen” value was found to be 4.5 h and the “time of peak tumor uptake” value came to 24 h. The “HDL (signal in band on native gel)” value in series [2] was 20.90 ± 2.57. Further, the “MRT (mean residence time)” value in series [3] (setting [13]) is 33.95 h. For the same compound, in series [3] (setting [12]), the AUC came to 13.16 h, the AUMC is recorded as 446.66 hr^2, the CL stood at 0.08 L/h and the Clearance stood at 0.08 h⁻¹. In addition, in [5], the “LDL (signal in band on native gel)” value was 9.21 ± 0.86. In series [7], the “Albumin (signal in band on native gel)” value came to 69.88 ± 3.32 and the albumin binding amounted to 69.88%.
